From ChEMBL document CHEMBL1144463, “Rapid bactericidal activity of daptomycin against methicillin-resistant and methicillin-susceptible Staphylococcus aureus peritonitis in mice as measured with bioluminescent bacteria” (2007)
≈ marks a conversion by molar mass, not a printed value.

What was measured:
Format in all cases: functional
Staphylococcus aureus [1] = assay: Antimicrobial activity against bioluminescent methicillin-susceptible Staphylococcus aureus Xen29
Method in brief: (§1)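 MIC by broth microdilution following CLSI guidelines against bioluminescent lux-carrying strains (Xen-1 plasmid-borne lux, Xen-29 chromosomal lux), grown overnight in Mueller-Hinton broth at 37°C.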

Staphylococcus aureus [2] = assay: Reduction in bioluminescent methicillin-sensitive Staphylococcus aureus Xen29 in neutropenic CD1 mouse with peritonitis at 100 mg/kg, sc after 5 hrs relative to control; parameters: scale not given: the % may be the effect or the level left; details: route subcutaneous
Method in brief: (§2)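 Neutropenia was induced with cyclophosphamide 150 mg/kg i.p. at day −4 and 100 mg/kg i.p. at day −1. Mice were then infected i.p. with Xen-29 (2 × 10^7 to 5 × 10^8 CFU) in 6% mucin (n = 5/group) and dosed once, s.c. or by gavage, at 1 h. Luminescence was imaged hourly under anesthesia, 0–5 h postdosing. Mean region-of-interest flux is given as percent reduction versus time-matched saline (10 ml/kg s.c.) controls.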

Staphylococcus aureus [3] = assay: Reduction in bioluminescent methicillin-sensitive Staphylococcus aureus Xen29 in immunocompetent CD1 mouse with peritonitis at 100 mg/kg, sc after 5 hrs relative to control; parameters: scale not given: the % may be the effect or the level left; details: route subcutaneous
Method in brief: (§3)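 Peritonitis in healthy female CD-1 mice (n = 5/group): i.p. Xen-29 (2 × 10^7 to 5 × 10^8 CFU) in 6% mucin, then a single s.c. or gavage dose at 1 h. Controls got saline 10 ml/kg s.c. Mice were anesthetized hourly (pentobarbital 60 mg/kg i.p. or isoflurane) and imaged ventral side up for 1–5 min, to 5 h postdosing. Total flux (photons/s/cm2) over the infected region was averaged per group. Percent reduction is versus time-matched saline controls.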

Staphylococcus aureus [4] = assay: Reduction in bioluminescent methicillin-sensitive Staphylococcus aureus Xen29 in immunocompetent CD1 mouse with peritonitis at 100 mg/kg, sc after 3 hrs relative to control; parameters: scale not given: the % may be the effect or the level left; details: route subcutaneous; method in brief: as §3
Staphylococcus aureus [5] = assay: Reduction in bioluminescent methicillin-sensitive Staphylococcus aureus Xen29 in immunocompetent CD1 mouse with peritonitis at 100 mg/kg, sc relative to control; parameters: scale not given: the % may be the effect or the level left; details: route subcutaneous; method in brief: as §3
Staphylococcus aureus [6] = assay: Reduction in bioluminescent methicillin-sensitive Staphylococcus aureus Xen29 in immunocompetent CD1 mouse at 100 mg/kg, sc after 4 hrs relative to control; parameters: scale not given: the % may be the effect or the level left; details: route subcutaneous; method in brief: as §3
Staphylococcus aureus [7] = assay: Reduction in bioluminescent methicillin-sensitive Staphylococcus aureus Xen29 in neutropenic CD1 mouse with peritonitis at 100 mg/kg, sc after 2 hrs relative to control; parameters: scale not given: the % may be the effect or the level left; details: route subcutaneous; method in brief: as §2
Staphylococcus aureus [8] = assay: Antimicrobial activity against bioluminescent methicillin-resistant Staphylococcus aureus Xen1; method in brief: as §1
Staphylococcus aureus [9] = assay: Reduction in bioluminescent methicillin-sensitive Staphylococcus aureus Xen29 in neutropenic CD1 mouse with peritonitis at 100 mg/kg, sc after 4 hrs relative to control; parameters: scale not given: the % may be the effect or the level left; details: route subcutaneous; method in brief: as §2
Staphylococcus aureus [10] = assay: Reduction in bioluminescent methicillin-sensitive Staphylococcus aureus Xen29 in neutropenic CD1 mouse with peritonitis at 100 mg/kg, sc after 3 hrs relative to control; parameters: scale not given: the % may be the effect or the level left; details: route subcutaneous; method in brief: as §2
Staphylococcus aureus [11] = assay: Antibacterial activity against methicillin-resistant Staphylococcus aureus Xen1 infected neutropenic CD1 mouse assessed as mortality at 100 mg/kg, po within 24 hrs; details: Xen1, 24 h
Method in brief: (§4)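 Female CD-1 mice (20–25 g) were made neutropenic with cyclophosphamide i.p. at 150 mg/kg 4 days and 100 mg/kg 1 day before infection. They were infected i.p. with a lethal dose of lux strain (2 × 10^7 to 5 × 10^8 CFU/mouse) suspended in 6% hog gastric mucin. A single s.c. or gavage dose was given 1 h later. Survivors were counted daily for 7 days, n=5/group.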

Staphylococcus aureus [12] = assay: Antibacterial activity against methicillin-susceptible Staphylococcus aureus Xen29 infected neutropenic CD1 mouse assessed as mortality at 100 mg/kg, po within 24 hrs; details: Xen29, 24 h; method in brief: as §4
Staphylococcus aureus [13] = assay: Protection against methicillin-susceptible Staphylococcus aureus Xen29 infection in nonneutropenic CD1 mouse at 100 mg/kg, po after 7 days
Method in brief: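 Female CD-1 mice (20–25 g, n = 5/group) were given an i.p. lethal inoculum of lux-bearing MSSA Xen-29 (2 × 10^7 to 5 × 10^8 CFU/mouse) suspended in 6% hog gastric mucin. A single dose was given by gavage 1 h after inoculation. Survival was recorded daily for 7 days after inoculation.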

Staphylococcus aureus [14] = assay: Antibacterial activity against methicillin-susceptible Staphylococcus aureus Xen29 infected nonneutropenic CD1 mouse assessed as mouse survival at 50 mg/kg, sc after 7 days; details: 168 h, route subcutaneous
Method in brief: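 Healthy female CD-1 mice (20–25 g) were infected i.p. with a lethal dose of lux strain (2 × 10^7 to 5 × 10^8 CFU/mouse) from an overnight Mueller-Hinton culture suspended in 6% hog gastric mucin. A single s.c. dose was given 1 h post-inoculation. Survival was recorded daily for 7 days, n=5/group.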

Staphylococcus aureus [15] = assay: Antibacterial activity against methicillin-susceptible Staphylococcus aureus Xen29 infected neutropenic CD1 mouse assessed as mortality at 100 mg/kg, po after 4 days; method in brief: as §4
Staphylococcus aureus [16] = assay: Antibacterial activity against methicillin-resistant Staphylococcus aureus Xen1 infected neutropenic CD1 mouse assessed as mortality at 100 mg/kg, po after 4 days; method in brief: as §4

For `CCOc1ccc2ccccc2c1C(=O)N[C@@H]1C(=O)N2[C@@H]1SC(C)(C)[C@@H]2C(=O)O` [NAFCILLIN], which MIC (Staphylococcus aureus [1]) is on record?
Its MIC is 0.5 µg/mL (≈ 1.21 µM).

And the Activity (Staphylococcus aureus [2])?
The Activity was 99.2%.

And the Activity (Staphylococcus aureus [3])?
The Activity was 98%.

What about the Activity (Staphylococcus aureus [4]) of the same molecule?
The Activity was 93%.

What about the Activity (Staphylococcus aureus [5]) of the same molecule?
Its Activity is 82%.

What about the Activity (Staphylococcus aureus [6]) of the same molecule?
Its Activity is 96%.

What about the Activity (Staphylococcus aureus [7]) of the same molecule?
Its Activity is 84%.

And the MIC (Staphylococcus aureus [8])?
The MIC was 64 µg/mL (≈ 154 µM).

And the Activity (Staphylococcus aureus [9])?
Its Activity is 98.3%.

What about the Activity (Staphylococcus aureus [10]) of the same molecule?
The Activity was 95.6%.

What about the survival at 100 mg/kg (Staphylococcus aureus [11]) of the same molecule?
Its survival at 100 mg/kg is 100%.

And the survival at 100 mg/kg (Staphylococcus aureus [12])?
Its survival at 100 mg/kg is 100%.

What about the Activity (Staphylococcus aureus [13]) of the same molecule?
The Activity was 100%.

And the survival at 50 mg/kg (Staphylococcus aureus [14])?
Its survival at 50 mg/kg is 100%.

What does the source list for `CN[C@H](CC(C)C)C(=O)N[C@H]1C(=O)N[C@@H](CC(N)=O)C(=O)N[C@H]2C(=O)N[C@H]3C(=O)N[C@H](C(=O)N[C@H](C(=O)O)c4cc(O)cc(O)c4-c4cc3ccc4O)[C@H](O)c3ccc(c(Cl)c3)Oc3cc2cc(c3O[C@@H]2O[C@H](CO)[C@@H](O)[C@H](O)[C@H]2O[C@H]2C[C@](C)(N)[C@H](O)[C@H](C)O2)Oc2ccc(cc2Cl)[C@H]1O` [VANCOMYCIN]?
Activity (Staphylococcus aureus [15]): 100%; Activity (Staphylococcus aureus [16]): 100%; survival at 100 mg/kg (Staphylococcus aureus [11]): 100%; survival at 100 mg/kg (Staphylococcus aureus [12]): 100%
